In paper PMC7771297 (Oncogene, 2017):
Blank lines part the entries; values can stand above or below the compound they belong to.

Key:
[1] = test system: SAOS-2 osteosarcoma cells; assay: IP-MS of PTHrP1–17 in SAOS-2 conditioned media with exogenous MMP-3; format: cell-based, human; settings: SAOS-2+MMP-3 100 ng/ml; SAOS-2 alone = 0.004
[2] = test system: PAIII rat prostate adenocarcinoma cells; assay: IP-MS of PTHrP1–17 in PAIII conditioned media with MMP inhibition; format: cell-based
[3] = test system: PTH1R; settings: PTH1R overexpressing CHO-K1 cells; cited from earlier work
[4] = test system: PTH1R; settings: PTH1R overexpressing CHO-K1 cells; cited from earlier work; remark: listed apart in the source
[5] = test system: CREB phosphorylation in MC3T3 osteoblasts; assay: CREB phosphorylation in MC3T3 osteoblasts; format: cell-based, mouse; settings: MC3T3, 10 nM for 5 min in serum free media
Method in brief: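 Immunoblot of MC3T3 osteoblasts exposed to peptides for 5 min in serum-free media. Controls were serum-free (S0), 10% serum (S10) and a scrambled peptide. Cells were lysed in RIPA buffer (pH 8) and protein was measured by BCA. Blots were blocked in 5% BSA for 1 h, probed with primary antibody then HRP-conjugated secondary, with actin as loading control. Run in triplicate.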

[6] = biological target: T1, PTH1R (Mus musculus, UniProt P41593); assay: cAMP production in MC3T3 osteoblasts; format: cell-based; settings: MC3T3, 10 nM for 15 min, n = 5/group
T1 sequence (P41593 27-591): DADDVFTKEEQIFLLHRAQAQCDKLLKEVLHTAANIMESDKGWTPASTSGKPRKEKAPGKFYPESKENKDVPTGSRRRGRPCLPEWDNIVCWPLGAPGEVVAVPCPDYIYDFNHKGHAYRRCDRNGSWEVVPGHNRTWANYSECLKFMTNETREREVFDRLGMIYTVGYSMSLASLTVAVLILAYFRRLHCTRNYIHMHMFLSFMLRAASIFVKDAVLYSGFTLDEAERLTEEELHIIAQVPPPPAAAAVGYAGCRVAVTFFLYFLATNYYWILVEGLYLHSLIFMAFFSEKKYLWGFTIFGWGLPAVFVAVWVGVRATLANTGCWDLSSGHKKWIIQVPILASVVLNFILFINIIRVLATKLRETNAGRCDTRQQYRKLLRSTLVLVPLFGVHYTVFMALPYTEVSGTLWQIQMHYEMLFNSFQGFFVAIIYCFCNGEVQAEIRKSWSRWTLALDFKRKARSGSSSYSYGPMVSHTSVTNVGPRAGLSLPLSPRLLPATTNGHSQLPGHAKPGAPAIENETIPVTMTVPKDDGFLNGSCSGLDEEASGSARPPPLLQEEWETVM
Method in brief: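 MC3T3 osteoblasts were plated at 2.5 × 10^4 cells/well and exposed to peptides for 15 min (range 1–100 tested), n = 5/group. cAMP was measured with the cAMP-Glo luminescent assay. The forskolin analogue NKH477 (15 min) served as positive control. Groups were compared by ANOVA with Tukey's test.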

[7] = biological target: T1, PTH1R; assay: ERK phosphorylation in PTH1R knockdown MC3T3 cells; format: cell-based; settings: shPTH1R MC3T3 versus control shRNA, 10 nM for 5 min
Method in brief: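 PTH1R knockdown MC3T3 clones were made by lentiviral transduction of a pool of three shRNAs, with scrambled-sequence shControl clones; clone D was used. Cells got peptides for 5 min and were lysed in RIPA. Phospho-ERK immunoblots were blocked in 5% BSA, detected with HRP secondary and normalised to actin loading control. Triplicate experiments.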

[8] = biological target: T1, PTH1R; assay: Calcium flux in PTH1R knockdown MC3T3 cells; format: cell-based; settings: shPTH1R versus shControl MC3T3, 10 nM
Method in brief: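 Stable shPTH1R MC3T3 clones came from lentiviral transduction of three pooled PTH1R shRNAs; shControl clones carried a scrambled sequence. Cells (1 × 10^5) were loaded with Fluo-4 Direct. Time-lapse microscopy followed fluorescence after peptide addition. Increases (RFU) were measured in single cells, n = 20/group, from three fields per condition. A second shPTH1R clone was also tested.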

[9] = test system: SCID-Beige mice; assay: In vivo calvarial injection assay; parameters: species or system mouse; settings: 2 μg s.c. over the calvaria every 6 h for 3 days, n = 3/group
Method in brief: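 Randomized 4–6-week-old female SCID-Beige mice (n = 3/group) received 2 μg peptide s.c. over the calvaria every 6 h for 3 days. Calvariae were harvested 10 h after the last injection, fixed and scanned by high-resolution μCT. They were then decalcified (14% EDTA, pH 7.4, 3 days) and paraffin-embedded, and 5 μm sections were stained with H&E, trichrome and TRAcP. Bone-lining multinucleated TRAcP-positive osteoclasts were counted per μm bone.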

[10] = test system: calvariae of Rag2−/− neonates; assay: Neonatal calvaria ex vivo assay; parameters: species or system mouse; settings: 10 nM, 14 days, n = 4/group
Method in brief: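 Calvariae were isolated from 4-day-old Rag2−/− neonates and kept in organ culture. They were exposed to peptides for 14 days, n = 4/group.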

[11] = test system: MSCs; assay: Migration of primary MSCs; format: cell-based, mouse; settings: 10 nM in serum free media, 6 h / 5-h (methods), n = 3/group
[12] = test system: MC3T3 cells; assay: Migration of MC3T3 osteoblasts; format: cell-based, mouse; settings: MC3T3, 10 nM in serum free media, 6 h / 5-h (methods), n = 3/group
Method in brief: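 Modified Boyden chamber assay: after 24-h serum starvation, 5 × 10^5 MC3T3 cells were seeded in the upper chamber (n = 3/group). Migration toward peptide in serum-free media ran at 37 °C, 5 h per methods (6 h in legend). Serum-free and 1% serum media were negative and positive controls. Cells were counted per ×20 field in five micrographs per condition.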

[13] = biological target: MMP-3 (Homo sapiens, UniProt P08254); assay: MMP-3 processing of PTHrP; format: in vitro ADME; settings: MALDI-TOF
MMP-3, sequence (P08254 100-272 limits assumed): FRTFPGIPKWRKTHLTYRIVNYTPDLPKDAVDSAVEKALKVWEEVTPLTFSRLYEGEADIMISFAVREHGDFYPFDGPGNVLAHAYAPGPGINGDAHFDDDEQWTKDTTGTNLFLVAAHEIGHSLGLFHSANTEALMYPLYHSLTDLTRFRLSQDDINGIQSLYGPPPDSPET
Method in brief: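 Recombinant PTHrP1–86 (100 ng) was digested 1 h with active MMP-3 (100 ng) in 0.15 M NaCl, Tris pH 7.6 buffer. Products were resolved by SDS-PAGE with Coomassie staining and by immunoblot. N-terminal sequencing was done, and for MALDI-TOF peptides were C18-extracted and mixed with α-cyano-4-hydroxycinnamic acid matrix.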

[14] = test system: ERK phosphorylation in MC3T3 osteoblasts; assay: ERK phosphorylation in osteoblasts; format: cell-based, mouse; settings: 10 nM, 5 min, serum free media, vs control or scrambled peptide
[15] = test system: SCID-Beige mice; assay: Murine model of ectopic bone formation; format: in vivo, mouse; settings: 40 μg/kg/day s.c., 21 days
Method in brief: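 Gelfoam sponges loaded with 1 × 10^6 bone marrow MSCs from C57BL/6 mice were implanted s.c. into randomized 6-week-old male SCID-Beige mice, two implants per flank, n = 3/group. After 1-week recovery, peptides or vehicle were injected s.c. daily at 40 μg/kg/day for 21 days. Ossicles were excised for μCT and trichrome histology, with bone matrix quantified.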

[16] = test system: osteoblasts; assay: Tumour necrosis factor-α-induced cell death of osteoblasts; format: cell-based
[17] = biological target: T1, PTH1R; assay: Calcium flux in MC3T3 osteoblasts; format: cell-based; settings: MC3T3, 10 nM, fluorescence in individual cells, n = 20/group
Method in brief: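 MC3T3 cells (1 × 10^5) were loaded with Fluo-4 Direct calcium reagent and imaged by time-lapse fluorescence microscopy before and after peptide addition (0 and 60 s frames shown). Fluorescence rise was quantified in individual cells, n = 20/group, from three fields of view per condition.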

[18] = test system: osteoprotegerin (OPG); assay: OPG expression in whole bone marrow co-cultures; format: cell-based, mouse; settings: 10 nM for 48 h
[19] = test system: ERK phosphorylation in MSCs; assay: ERK phosphorylation in primary MSCs; format: cell-based, mouse; settings: 10 nM, 5 min, vs control or scrambled peptide
[20] = test system: RANKL; assay: RANKL expression in whole bone marrow co-cultures; format: cell-based, mouse; settings: 10 nM for 48 h
[21] = bone marrow cultures, n = 3/group

Compound: MMP-3: recombinant MMP-3 (Millipore, #444217) added to SAOS-2 cells
ratio of endogenous PTHrP1–17 to PTHrP1–17 SIS (peak areas) [1]: 0.03

Compound: CNC(=O)[C@H](Cc1c[nH]c2ccccc12)NC(=O)[C@@H](CC(=O)NO)CC(C)C [GM6001]
reduction of the amount of PTHrP1–17 in conditioned media ([2]; PAIII, GM6001 10 μM, serum free 24 h, IP-MS with SIS1–17): 77%
ratio of endogenous PTHrP1–17 to PTHrP1–17 SIS (peak areas) ([2]; PaIII+GM6001 10 μM, PaIII alone = 0.13): 0.03

Compound: PTHrP1–16: N-terminal PTHrP fragment of a recent study (ref 31) (AVSEHQLLHDKGKSIQ; UniProt P12272 37-52, looked up, fragment)
calcium flux [3]: no effect on calcium flux
cAMP production [4]: does not result in cAMP production

cAMP production [6]: induced cAMP
ability to induce ERK phosphorylation in PTH1R knockdown cells [7]: abrogated
calcium flux in PTH1R knockdown cells [8]: significantly reduced
calcium flux [17]: triggered increases in calcium flux
Compound: PTHrP1–36: mature 36 amino acid form of parathyroid hormone-related protein (ProImmune)
CREB phosphorylation [5]: only induced by PTHrP1–36
bone resorption of calvaria [9]: displayed areas of extensive bone resorption
bone formation in calvaria ex vivo [10]: no evidence of bone formation
degradation of calvaria ex vivo [10]: significant degradation of the calvaria
migration [11]: significantly increased migration
migration [12]: significantly increased migration
further cleavage of PTHrP1–36 by MMP-3 ([13]; 0.15 M NaCl, 50 mM Tris pH 7.6): further cleaved to distinct stable peptide products
time in which MMP-3 generated the main PTHrP products ([13]; kinetic analyses): ≤ 1 h
ERK phosphorylation [14]: induced ERK phosphorylation within 5 min
osteoid in trichrome stained ossicle sections ([15]; n = 3/group): a significant amount of osteoid
trabecular bone volume of hind limbs ([15]; compared to control): significantly more bone
bone formation in ectopic ossicles, μCT ([15]; intermittent, n = 3/group): revealed bone formation
prevention of tumour necrosis factor-α-induced cell death [16]: did not prevent
OPG expression (real-time PCR) [18, 21]: suppressing OPG
OPG expression (RT-PCR) ([18]; primary bone marrow cultures): appeared to suppress the expression of osteoprotegerin (OPG)
ERK phosphorylation [19]: induced ERK phosphorylation within 5 min
RANKL expression (real-time PCR) [20, 21]: significantly enhanced RANKL expression
ratio of average RANKL:OPG transcripts ([20]; bone marrow cultures, real-time PCR): 15.03
RANKL expression (RT-PCR) ([20]; primary bone marrow cultures): increased RANKL expression
